Tn7 DDE FP = disrupts Tn7 cyclic peptide binding to fibrin D-Dimer-E complex. P02675. FP displacement of FITC-Tn7 peptide from fibrin DD(E); 0% = median of compound wells per plate. inhibition, % at 8.3 µM. 370,000 compounds, 0.13% hits. AID 720508;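 active = inhibition above the mean of compounds falling within the control limits plus 3 SD of them, cut at about 14% in these data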;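 also: 0% = plate median of compound wells and 100% = 10 µM Aha-Tn7 peptide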
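Assay system: human fibrin DD(E) protein / Input: 2 µM fibrin DD(E) / Benchmarks: high control of 10 µM Aha-Tn7 peptide / Measured by: fluorescence polarization of the labelled Tn7 tracer / Medium: Tris buffer with calcium and detergent, pH 7.8 / Timing: 10 min compound pre-incubation, 3 h probe incubation at room temperature / Repeats: one replicate per compound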
Tn6 DDE FP = DD(E)-Tn6 binding inhibition, primary FP screen; Fibrin DD(E) TRITC-Tn6 fluorescence polarization displacement; AID 720509; inhibition, % at 8.3 µM; P02675; 370,000 compounds, 0.21% hits;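 active = inhibition above a per-campaign cutoff: mean of compounds within control limits plus 3 SD, cut at about 15% in these data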;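 also: 0% = median of all compound wells on the plate and 100% = blocking peptide control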
H9c2 TAG inh = inhibitors of triacylglycerol accumulation. H9c2 cells, Nile Red lipid (TAG) fluorescence; cells loaded with 200 µM oleic acid. inhibition, % at 12.5 µM. 230,000 compounds, 0.66% hits. AID 651582;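 active = pattern-corrected inhibition of lipid staining of at least 50% with the nuclear-stain viability signal not falling by more than 50%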;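 also: 0% = DMSO wells and 100% = triacsin C control wells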
MT1-MMP act inh = blocks activation of human MT1-MMP; P50281; HT1080 RFP-PRO-GFP cells, GFP/RFP ratio fluorescence, overnight; percent of plate control window, DMSO zero; GFP/RFP ratio change, % at 20 µM; 360,000 compounds, 0.061% hits; AID 651647;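 active = GFP/RFP ratio change of at least 30% with cell ATP level not reduced by more than half and red fluorescence within 50% of control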
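Assay system – RFP-PRO-GFP reporter HT1080 cells · Compound dosing – single dose of 20 µM compound, 1% DMSO final · Incubation – overnight compound exposure at 37 °C · Measure – GFP/RFP fluorescence ratio · Benchmarks – DMSO wells and RFP-L50D-GFP cells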
DAGLB inhibitor = blocks human DAGLB lipase activity; Q8NCG7; 340,000 compounds, 0.059% hits; AID 504411; inhibition, % at 5.17 µM; HEK293T DAGLB membrane lysate, EnzChek fluorogenic substrate; in the data active = inhibition above about 34%;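 also: 0% = enzyme with vehicle and 100% = wells lacking enzyme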
Target sequence (Q8NCG7 whole entry, looked up): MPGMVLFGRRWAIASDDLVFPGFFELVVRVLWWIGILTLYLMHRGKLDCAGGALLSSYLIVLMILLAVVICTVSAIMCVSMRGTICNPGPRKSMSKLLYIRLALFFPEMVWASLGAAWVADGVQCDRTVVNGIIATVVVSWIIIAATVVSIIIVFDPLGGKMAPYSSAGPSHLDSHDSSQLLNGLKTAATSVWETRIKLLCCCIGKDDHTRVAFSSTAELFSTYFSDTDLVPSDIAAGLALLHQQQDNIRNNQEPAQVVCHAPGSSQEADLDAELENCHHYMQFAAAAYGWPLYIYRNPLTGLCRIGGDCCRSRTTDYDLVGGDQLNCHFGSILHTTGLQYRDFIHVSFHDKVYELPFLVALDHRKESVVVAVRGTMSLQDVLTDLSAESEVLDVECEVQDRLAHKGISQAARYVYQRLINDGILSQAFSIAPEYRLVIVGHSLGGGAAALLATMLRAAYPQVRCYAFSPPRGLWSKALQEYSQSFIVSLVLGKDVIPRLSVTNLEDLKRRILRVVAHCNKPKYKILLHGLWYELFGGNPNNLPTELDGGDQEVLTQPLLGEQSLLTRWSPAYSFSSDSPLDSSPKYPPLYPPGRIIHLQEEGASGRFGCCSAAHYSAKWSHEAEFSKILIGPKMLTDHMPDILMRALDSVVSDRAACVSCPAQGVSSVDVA
H9c2 protect = modulators protecting cardiomyocytes from myocardial damage | AID 588492 | 360,000 compounds, 0.63% hits | protection from H2O2 cell death, % at 20 µM | H9c2 cardiomyocytes, H2O2 injury protection, ATPLite, 2 h;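 active = compounds giving at least 50% protection of heart cells from peroxide-induced death in the single-dose screen, raw or plate-pattern-corrected value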;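 also: 0% = DMSO wells with peroxide and 100% = DMSO wells without peroxide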
Active calls of the source: *; · = no result given. Sampled rows, rich in hits. Any-hit rate of the full collection: about 1.4%.

SMILES	Tn7 DDE FP	Tn6 DDE FP	H9c2 TAG inh	MT1-MMP act inh	DAGLB inhibitor	H9c2 protect
Cc1cccn2c(=O)c3cc(C#N)c(=NC(=O)c4cccs4)n(CCCOC(C)C)c3nc12	3	8	14	3	1	57*
COCCn1ccc2c(OCC(=O)Nc3ccccc3OC)cccc2c1=O	-3	1	25	8	-2	54*
CN(Cc1ccccc1)C(=O)OCc1cn(Cc2c(F)cccc2F)nn1	6	4	·	·	·	·
COc1ccc(Cc2nc3ccccc3n2CC(=O)N/N=C/c2ccc(O)cc2)cc1OC	0	-1	2	1	2	11
CC(C)c1ccc(S(=O)(=O)N2CCN(C(=O)CCc3nc4ccccc4c(=O)[nH]3)CC2)cc1	-6	-1	1	-3	2	44
Cc1cccc(Oc2nc(-c3ccncc3)nc3ccccc23)c1	0	-5	8	-6	-8	-1
CN1CC=C(c2ccccc2)N(c2ccccc2)C1=O	10	-6	·	·	·	·
COC(=O)C1=CN(Cc2ccc(OC)c(OC)c2)C=C(C(=O)OC)C1c1cccc(OC)c1OC	-2	2	·	-5	-4	8
O=C(CCC(=O)N/N=C/c1cc(Cl)cc(Cl)c1O)NCc1ccccc1	2	6	2	-4	6	52*
O=C1CC(c2ccc3ccccc3c2)N=C2N(Cc3ccc4c(c3)OCO4)C/C(=C/c3ccccc3)N12 (centres undefined)	5	-5	·	·	·	·
O=C(Nc1cccc(Br)c1)OC1CC2CC1[C@H]1CCCCN1[C@H]2Cc1ccccc1 (some centres undefined)	-6	0	·	·	·	·
Cc1ccc(S(=O)(=O)Nc2ccc(O)c3ncccc23)cc1	-1	0	21	0	7	52*
COc1ccccc1-c1cc(C(=O)N/N=C/C=C/c2ccccc2[N+](=O)[O-])c2ccccc2n1	-12	8	3	-4	-1	54*
Cc1sc2nc(SCC(=O)N(C)C)[nH]c(=O)c2c1C	0	5	5	3	-1	73*
Cc1onc(-c2ccccc2Cl)c1C(=O)NCCn1c(C)cc2ccccc21	·	·	-1	40*	0	13
O=C(NCc1ccccc1)C1C(c2ccccc2)=Nc2ccccc2N1C(=O)c1cccnc1 (centres undefined)	-7	1	·	-6	·	·
CCCCCc1cc(=O)oc2c(C(CCN3CCCC(C)C3)c3ccc(OC)cc3)c(OC)cc(OC)c12 (centres undefined)	-3	-2	96*	-3	0	-24
CCc1ccc(N2C(=O)C[C@@](C#N)(C(=O)OC)[C@H]2c2ccccc2)cc1	0	0	·	·	·	·
Cc1ccc(NC(=O)CCc2nc3ccccc3c(=O)[nH]2)cc1S(=O)(=O)N1CCOCC1	-7	2	3	·	1	86*
CCCC1CCC2(CC1)CCC2OC(=O)Nc1c(OC)cccc1OC (centres undefined)	7	0	·	·	·	·
Cc1oc(-c2ccc(F)cc2)cc1-c1nn2c(-c3ccco3)nnc2s1	0	-2	·	·	·	·
Cc1ccc(NC(=O)CCC(=O)N/N=C/c2cc([N+](=O)[O-])ccc2O)cc1	-3	1	-7	-6	7	64*
C[C@H]1[C@@H](N(C)Cc2ccccc2)CC[C@@]23CCCN2C(=O)CCC[C@@H]13	-1	-4	·	·	·	·
NC(=O)c1cc2ccccc2o/c1=N\NC(=O)c1ccc(F)cc1	5	7	·	-3	3	64*
Cc1c(Cl)cccc1NC(=O)CNC(=O)Cc1n[nH]c(=O)c2ccccc12	4	-3	3	-10	-1	88*
SMILES	Tn7 DDE FP	Tn6 DDE FP	H9c2 TAG inh	MT1-MMP act inh	DAGLB inhibitor	H9c2 protect
COC(=O)[C@]12C[C@H](CC(=O)N3CCC(c4ccccc4)CC3)C(=O)N(Cc3ccc(Cl)cc3Cl)C1=C[C@H](C(C)C)O[C@@H]2C1CC1	-4	3	·	·	·	·
C#CCNC(=O)C[C@H]1C[C@@]2(C(=O)OC)C(=C[C@H](C3CCCC3)O[C@@H]2C)N(Cc2ccco2)C1=O	1	-1	·	·	·	·
COC(=O)[C@H]1C[C@]2(C(C=C(C)C)S(=O)(=O)c3ccccc3)c3ccccc3N[C@H]2N1 (some centres undefined)	12	-2	·	·	·	·
Cn1c(=O)n(Cc2ccc(F)cc2)c(=O)c2c1nc1n2CCN1Cc1ccco1	3	-1	4	1	9	5
Cc1cc(=O)c2c(O)c(O)ccc2o1	-1	-2	-12	5	3	50*
CC1(c2nnnn2-c2ccc3c(c2)OCCO3)CCC(=O)N1CCc1ccccc1F (centres undefined)	-2	-2	·	0	·	·
COc1ccc(-c2cc3nc(-c4ccccc4)cc(N4CCN(C(C)=O)CC4)n3n2)cc1	5	-10	31	1	5	80*
C=CCN1[C@H](C#N)[C@@H](c2ccc(C#Cc3ccccc3OC)cc2)[C@H]1CO	4	-6	·	·	·	·
O=C(NNC(=O)c1ccccc1O)c1ccc(S(=O)(=O)Nc2ccccc2)cc1	-10	5	-25	8	6	58*
Cc1ccc(C2=CCN(C)C(=O)N2c2ccc(Br)cc2)cc1	0	-1	·	·	·	·
Cc1noc(C)c1COC(=O)COc1ccc2c(C)cc(=O)oc2c1	1	2	0	4	0	60*
C/C(N)=C(/C#N)C(=O)CSc1nc2cc(Cl)ccc2s1	5	7	·	-7	0	-12
CCOC(=O)N(C)c1c(CC)nc2c(OCCC3CCCCC3)cccn12	4	1	7	2	·	-6
Cc1cc(-c2n[nH]c(=S)n2N=Cc2ccc(O)cc2)n[nH]1	-1	-2	·	·	·	·
Cc1ccc(CN(C(=O)CNC(=O)c2cccs2)C(C(=O)NCC2CCCO2)c2ccccc2)cc1 (centres undefined)	-2	-8	·	-5	2	91*
COc1ccc(Cl)cc1NC(=O)CN(C)C(=O)CCc1nc2ccccc2c(=O)[nH]1	-5	0	16	-1	-1	73*
CCCCCc1cc(=O)oc2c(C(CCN3CCCCC3)c3ccc(OC)cc3)c(OC)cc(OC)c12 (centres undefined)	0	0	111*	-1	2	-34
COc1cc(/C=N/Nc2nc(Nc3ccccc3)nc(-n3nc(C)cc3C)n2)cc(OC)c1OC	-7	-8	·	-13	0	28
COC(=O)C1CN(Cc2cn(Cc3ccc(Cl)cc3)nn2)CCS(=O)(=O)N1Cc1ccc(F)cc1 (centres undefined)	6	-2	·	·	·	·
C[C@H](O)[C@@H]1CN2CCc3c([nH]c4ccccc34)[C@@H]2C[C@@H]1N(C)C(=O)Nc1cccc2ccccc12	3	7	·	-5	·	2
COc1cccc(/C=N/NC(=O)c2cc(-c3ccccn3)nc3ccccc23)c1O	3	-10	34	-9	8	58*
CC1(C)CC2CC(C)(CN2C(=O)COC(=O)c2n[nH]c(=O)c3ccccc23)C1 (centres undefined)	6	5	-16	2	4	60*

High-throughput results as filed in PubChem.
